{
  "source": "ChEMBL document CHEMBL1125378",
  "about": "“alpha-Methyl polyamines: metabolically stable spermidine and spermine mimics capable of supporting growth in cells depleted of polyamines” (J Med Chem, 1992)",
  "key": {"[1]": {"system": "HT-29", "assay": "Compound level in HT-29 cells after 96 h", "assay_type": "functional, cell-based", "settings": "Homo sapiens", "summary_of_the_method": "(§1)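 HT29 experiment B: 5 mM DFMO for 120 h before addition and throughout a further 96 h; refed at 96 h. Cells without DFMO cultured 96 h in total. Polyamines measured as nmol/mg protein (detection limit 0.2). SD from at least four separate experiments.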"}, "[2]": {"system": "HT-29", "assay": "Compound level in HT-29 cells after 72 h", "assay_type": "functional, cell-based", "settings": "Homo sapiens"}, "[3]": {"system": "HT-29", "assay": "Compound level in DFMO-treated HT-29 cells after 72 h", "assay_type": "functional, cell-based", "settings": "Homo sapiens", "summary_of_the_method": "(§2)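 HT29 cells pretreated with 5 mM DFMO for 120 h, then polyamine added and culture continued with DFMO for 72 h (experiment A); refed at 96 h. Cellular polyamine content given as nmol/mg protein (detection limit 0.2). SD from at least four separate experiments.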"}, "[4]": {"system": "HT-29", "assay": "Compound level in 72 hr DFMO (5 mM)-treated HT-29 cells after exposure to 25 uM 1-methylspermine", "assay_type": "functional, cell-based", "settings": "Homo sapiens", "summary_of_the_method": "as §2"}, "[5]": {"system": "L1210", "assay": "Compound level in 72 h DFMO (5 mM)-treated L1210 cells after exposure to 10 uM spermine", "assay_type": "functional, cell-based", "settings": "Mus musculus", "summary_of_the_method": "(§3)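 L1210 cells held in 5 mM DFMO for 72 h before polyamine addition and through a further 72 h, refed at 72 h; controls without DFMO cultured 72 h in total. Intracellular polyamines reported as nmol/mg protein (detection limit 0.2). Mean ± SD from at least four separate experiments.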"}, "[6]": {"system": "L1210", "assay": "Compound level in 72 hr DFMO (5 mM)-treated L1210 cells after exposure to 10 uM 1,12-dimethylspermine", "assay_type": "functional, cell-based", "settings": "Mus musculus", "summary_of_the_method": "as §3"}, "[7]": {"assay": "Retention time was determined", "assay_type": "ADME"}, "[8]": {"system": "SV3T3", "assay": "Compound level in 72 hr DFMO (5 mM)-treated SV3T3 cells after exposure to 10 uM spermidine", "assay_type": "functional, cell-based", "settings": "Mus musculus", "summary_of_the_method": "(§4)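 SV-3T3 fibroblasts (experiment A) held in 5 mM DFMO for 72 h before polyamine addition and throughout a further 72 h. Intracellular polyamines expressed as nmol/mg protein (detection limit 0.05). SD from at least four separate experiments, or duplicate where no SD is given.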"}, "[9]": {"system": "SV3T3", "assay": "Compound level in DFMO-treated SV3T3 cells at 0 h", "assay_type": "functional, cell-based", "settings": "Mus musculus", "summary_of_the_method": "as §4"}, "[10]": {"system": "HT-29", "assay": "Compound level in 72 hr DFMO (5 mM)-treated HT-29 cells after exposure to 10 uM spermine", "assay_type": "functional, cell-based", "settings": "Homo sapiens", "summary_of_the_method": "as §2"}, "[11]": {"system": "SV3T3", "assay": "Compound level in SV3T3 cells after 96 hr", "assay_type": "functional, cell-based", "settings": "Mus musculus"}, "[12]": {"system": "L1210", "assay": "Compound level in DFMO-treated L1210 cells at 0 h", "assay_type": "functional, cell-based", "settings": "Mus musculus", "summary_of_the_method": "as §3"}, "[13]": {"system": "SV3T3", "assay": "Compound level in 96 hr DFMO (5 mM)-treated SV3T3 cells after exposure to 25 uM spermine", "assay_type": "functional, cell-based", "settings": "Mus musculus"}, "[14]": {"species": "Homo sapiens", "assay": "Compound level in DFMO-treated HT-29 cells after 96 h", "assay_type": "functional, cell-based", "summary_of_the_method": "as §1"}, "[15]": {"system": "HT-29", "assay": "Compound level in 72 hr DFMO (5 mM)-treated HT-29 cells after exposure to 10 uM spermidine", "assay_type": "functional, cell-based", "settings": "Homo sapiens", "summary_of_the_method": "as §2"}, "[16]": {"system": "SV3T3", "assay": "Compound level in 72 hr DFMO (5 mM)-treated SV3T3 cells after exposure to 10 uM spermine", "assay_type": "functional, cell-based", "settings": "Mus musculus", "summary_of_the_method": "as §4"}, "[17]": {"system": "HT-29", "assay": "Compound level in 96 hr DFMO (5 mM)-treated HT-29 cells after exposure to 10 uM spermine", "assay_type": "functional, cell-based", "settings": "Homo sapiens"}, "[18]": {"system": "L1210", "assay": "Compound level in L1210 cells after 72 h", "assay_type": "functional, cell-based", "settings": "Mus musculus", "summary_of_the_method": "as §3"}, "[19]": {"system": "SV3T3", "assay": "Compound level in 96 hr DFMO (5 mM)-treated SV3T3 cells after exposure to 10 uM spermine", "assay_type": "functional, cell-based", "settings": "Mus musculus"}, "[20]": {"system": "L1210", "assay": "Compound level in 72 hr DFMO (5 mM)-treated L1210 cells after exposure to 10 uM spermidine", "assay_type": "functional, cell-based", "settings": "Mus musculus", "summary_of_the_method": "as §3"}, "[21]": {"system": "HT-29", "assay": "Compound level in 72 h DFMO (5 mM)-treated HT-29 cells after exposure to 25 uM spermidine", "assay_type": "functional, cell-based", "settings": "Homo sapiens"}, "[22]": {"system": "HT-29", "assay": "Compound level in 72 hr DFMO (5 mM)-treated HT-29 cells after exposure to 15 uM spermine", "assay_type": "functional, cell-based", "settings": "Homo sapiens", "summary_of_the_method": "as §2"}, "[23]": {"system": "HT-29", "assay": "Compound level in 72 hr DFMO (5 mM)-treated HT-29 cells after exposure to 10 uM 1-methylspermine", "assay_type": "functional, cell-based", "settings": "Homo sapiens", "summary_of_the_method": "as §2"}},
  "data": [
    {"smiles": "NCCCCNCCCN", "note": "[SPERMIDINE]", "values": [
      {"measurement": "Level (nM (mg of protein)-1)", "setting": "[1]", "result": 13.4},
      {"measurement": "Level (nM (mg of protein)-1)", "setting": "[2]", "result": 9.8},
      {"measurement": "Level (nM (mg of protein)-1)", "setting": "[3]", "result": 0.7},
      {"measurement": "Level (nM (mg of protein)-1)", "setting": "[4]", "result": 0.3},
      {"measurement": "Level (nM (mg of protein)-1)", "setting": "[5]", "result": 6.4},
      {"measurement": "Level (nM (mg of protein)-1)", "setting": "[6]", "result": 0.2},
      {"measurement": "tR", "setting": "[7]", "result": 33.9, "unit": "min"},
      {"measurement": "Level (nM (mg of protein)-1)", "setting": "[8]", "result": 8.7},
      {"measurement": "Level (nM (mg of protein)-1)", "setting": "[9]", "result": 0.3},
      {"measurement": "Level (nM (mg of protein)-1)", "setting": "[10]", "result": 7.9},
      {"measurement": "Level (nM (mg of protein)-1)", "setting": "[11]", "result": 26.4},
      {"measurement": "Level (nM (mg of protein)-1)", "setting": "[12]", "result": 1},
      {"measurement": "Level (nM (mg of protein)-1)", "setting": "[13]", "result": 3.1},
      {"measurement": "Level (nM (mg of protein)-1)", "setting": "[14]", "result": 0.4},
      {"measurement": "Level (nM (mg of protein)-1)", "setting": "[15]", "result": 23.6},
      {"measurement": "Level (nM (mg of protein)-1)", "setting": "[16]", "result": 2.6},
      {"measurement": "Level (nM (mg of protein)-1)", "setting": "[17]", "result": 4.4},
      {"measurement": "Level (nM (mg of protein)-1)", "setting": "[18]", "result": 41},
      {"measurement": "Level (nM (mg of protein)-1)", "setting": "[19]", "result": 11.5},
      {"measurement": "Level (nM (mg of protein)-1)", "setting": "[20]", "result": 38},
      {"measurement": "Level (nM (mg of protein)-1)", "setting": "[21]", "result": 25.1},
      {"measurement": "Level (nM (mg of protein)-1)", "setting": "[22]", "result": 4.8},
      {"measurement": "Level (nM (mg of protein)-1)", "setting": "[23]", "result": 0.4}
    ]}
  ]
}
